In ChEMBL document CHEMBL3588793, “Small molecule inhibitors of HIVgp41 N-heptad repeat trimer formation” (Bioorg Med Chem Lett, 2015) one finds Activity and IC50 data, which are given here for two compounds.

Activity calls are given as the source filed them. The calls are words filed in the database; no cut-off is given here.

Data set [1] can be described thus: Cytotoxicity against human HL2/3 cells at 100 uM. The format is cell-based. The conditions noted are these: hl2/3, 100 µM. The procedure, abridged: (§1)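 TZM-bl target cells (2.5×10^4/well) were seeded; 24 h later HL2/3 effector cells (5.0×10^4/well, […]) were added together with compound diluted in DMSO to a final 100 µM. After 6 h, Tat-driven LTR-luciferase luminescence (fusion) and cell viability were read in a combined reporter/viability kit. Six replicates; ANOVA with Tukey post hoc test against untreated co-culture.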

Data set [2] can be described thus: Inhibition of HIVgp41 activity assessed as inhibition of TZM-bl and HL2/3 cell fusion after 6 hrs by luciferase reporter assay. The format is cell-based. To be noted: Human immunodeficiency virus 1, HL2/3, 6 h. The procedure, abridged: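 Dose-response runs of the TZM-bl/HL2/3 co-culture luciferase fusion assay over a range of concentrations. Viability signal was scaled to the maximal signal (fraction of maximal proliferation). Each well's fusion luminescence was divided by that fraction, background was subtracted, and values were normalized to fraction of maximal effect. IC50 was taken from curve fitting.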

A further data set relates to HL2/3. Description: Inhibition of HIV gp41 activity assessed as inhibition of TZM-bl and HL2/3 cell fusion at 100 uM after 6 hrs by luciferase reporter assay. The conditions noted are these: Human immunodeficiency virus. The format is cell-based. An outline of the steps:
as §1

The nature of data set [3]: Cytotoxicity against human TZM-bl cells at 100 uM. It is filed as cell-based. The procedure, abridged: as §1
In data set [4] the test system is Human immunodeficiency virus. Put plainly: Inhibition of HIVgp41 activity assessed as fluorescence intensity at 800 uM by FRET assay relative to 40 uM bithionol.

Take `CCn1c(SCC(=O)N/N=C/c2cccc(Oc3ccccc3)c2)nnc1-c1ccc(OC)cc1`: the Activity result in data set [1] and in data set [3] was “Non-toxic” in each case. Besides, in data set [2], the IC50 amounted to 56.7 µM. For the same compound, the result in the data set with HL2/3 was Active. The result in data set [4] was inactive.
With `COc1ccc(-c2cc(C(=O)NCc3ccc(Cl)cc3)n[nH]2)cc1S(=O)(=O)N1CCOCC1`, the Activity entry in data set [1] and in data set [3] was “Non-toxic” throughout. In data set [2], the IC50 was 58.6 µM. Further, the result with HL2/3 was Active. Besides, the result in data set [4] was inactive.
